Experimental data published in ChEMBL document CHEMBL4038284, “Synthesis of novel quinoline-based 4,5-dihydro-1H-pyrazoles as potential anticancer, antifungal, antibacterial and antiprotozoal agents” (Eur J Med Chem, 2017).
Values after ≈ are worked out from the molar mass of the structure shown.

Assays:
Cryptococcus neoformans [1] = experiment: Antifungal activity against Cryptococcus neoformans ATCC 32264 incubated for 48 hrs under dark condition by broth microdilution method; type: functional; conditions: ATCC 32264, 48 h
How it was run: (§1)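 CLSI M27-A3 broth microdilution in RPMI-1640, DMSO ≤1%, compounds at 250-0.98 µg/mL final. Inoculum 1-5 × 10^3 CFU/mL. Incubated 48 h at 30 °C in a moist dark chamber, read at OD405. MIC80 and MIC50 taken from % inhibition dose-response curves (mean ± SEM, triplicate). Amphotericin B was the positive control.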

Candida albicans [2] = experiment: Growth inhibition of Candida albicans ATCC 10231 at 250 ug/ml incubated for 48 hrs under dark condition by broth microdilution method relative to control; type: functional; conditions: ATCC 10231, 48 h, read-out: GI
How it was run: (§2)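 CLSI M27-A3 broth microdilution in RPMI-1640, DMSO ≤1%. Inoculum 1-5 × 10^3 CFU/mL. Incubated 48 h at 30 °C, dark. % inhibition = 100 − (OD405 test − sterility control)/(OD405 growth control − sterility control), with growth and sterility control wells. Triplicate.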

Cryptococcus neoformans [3] = experiment: Growth inhibition of Cryptococcus neoformans ATCC 32264 at 3.4 ug/ml incubated for 48 hrs under dark condition by broth microdilution method relative to control; type: functional; conditions: ATCC 32264, 48 h, read-out: GI
Candida albicans [4] = experiment: Growth inhibition of Candida albicans ATCC 10231 at 7.8 ug/ml incubated for 48 hrs under dark condition by broth microdilution method relative to control; type: functional; conditions: ATCC 10231, 48 h, read-out: GI; how it was run: as §2
Cryptococcus neoformans [5] = experiment: Growth inhibition of Cryptococcus neoformans ATCC 32264 at 250 ug/ml incubated for 48 hrs under dark condition by broth microdilution method relative to control; type: functional; conditions: ATCC 32264, 48 h, read-out: GI; how it was run: as §2
Plasmodium falciparum = experiment: Antiplasmodial activity against chloroquine-sensitive Plasmodium falciparum 3D7 assessed as reduction in parasitic LDH activity after 48 hrs by Malstat reagent based […] method; type: functional; conditions: 3D7, 48 h
How it was run: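 Unsynchronized P. falciparum 3D7 at 0.5% parasitemia and 1% hematocrit in RPMI with 3% Albumax II. Exposed to 100, 25, 6.25 and 1.56 µg/mL for 48 h at 37 °C under 90% N2/5% CO2/5% O2. After three freeze-thaw cycles, LDH measured with Malstat and NBT/PES, 1 h in the dark, read at 650 nm. IC50 by Probit; triplicate, ≥2 experiments.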

Cryptococcus neoformans [6] = experiment: Growth inhibition of Cryptococcus neoformans ATCC 32264 at 125 ug/ml incubated for 48 hrs under dark condition by broth microdilution method relative to control; type: functional; conditions: ATCC 32264, 48 h, read-out: GI; how it was run: as §2
Cryptococcus neoformans [7] = experiment: Growth inhibition of Cryptococcus neoformans ATCC 32264 at 62.5 ug/ml incubated for 48 hrs under dark condition by broth microdilution method relative to control; type: functional; conditions: ATCC 32264, 48 h, read-out: GI; how it was run: as §2
Candida albicans [8] = experiment: Growth inhibition of Candida albicans ATCC 10231 at 15.62 ug/ml incubated for 48 hrs under dark condition by broth microdilution method relative to control; type: functional; conditions: ATCC 10231, 48 h, read-out: GI; how it was run: as §2
U-937 = experiment: Cytotoxicity against human U937 cells after 72 hrs by MTT assay; type: cell-based; conditions: u-937, 72 h
How it was run: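 Exponentially growing U-937 at 1 × 10^5 cells/mL in RPMI-1640 with 10% FBS were exposed to 200, 50, 12.5 and 3.125 µg/mL for 72 h at 37 °C, 5% CO2. MTT for 3 h, stopped with isopropanol/SDS, formazan read at 570 nm, blank-corrected. LC50 by Probit from % viability against untreated cells. Triplicate, at least two independent experiments.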

Staphylococcus aureus [9] = experiment: Antibacterial activity against vancomycin-intermediate Staphylococcus aureus after 24 hrs by resazurin dye based microdilution assay; type: functional
How it was run: (§3)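 MIC taken as the lowest concentration giving visible inhibition and/or by resazurin (1 mg/mL). Gentamicin was the control. Run in duplicate, repeated at least three times.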

Candida albicans [10] = experiment: Antifungal activity against Candida albicans ATCC 10231 incubated for 48 hrs under dark condition by broth microdilution method; type: functional; conditions: ATCC 10231, 48 h; how it was run: as §1
Cryptococcus neoformans [11] = experiment: Growth inhibition of Cryptococcus neoformans ATCC 32264 at 31.25 ug/ml incubated for 48 hrs under dark condition by broth microdilution method relative to control; type: functional; conditions: ATCC 32264, 48 h, read-out: GI; how it was run: as §2
Neisseria gonorrhoeae = experiment: Antibacterial activity against beta lactamase positive Neisseria gonorrhoeae ATCC 31426 by oxidase test; type: functional
How it was run: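 Agar dilution MIC on GC agar with 1% isovitalex containing increasing compound concentrations. Plates inoculated with about 1×10^4 CFU (5 µL). MIC is the lowest concentration that inhibited growth, with growth confirmed by oxidase test. Run in duplicate, repeated at least three times.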

Candida albicans [12] = experiment: Growth inhibition of Candida albicans ATCC 10231 at 3.4 ug/ml incubated for 48 hrs under dark condition by broth microdilution method relative to control; type: functional; conditions: ATCC 10231, 48 h, read-out: GI
Escherichia coli = experiment: Antibacterial activity against Escherichia coli ATCC 25922 after 24 hrs by resazurin dye based microdilution assay; type: functional; conditions: ATCC 25922, 24 h; how it was run: as §3
Candida albicans [13] = experiment: Growth inhibition of Candida albicans ATCC 10231 at 125 ug/ml incubated for 48 hrs under dark condition by broth microdilution method relative to control; type: functional; conditions: ATCC 10231, 48 h, read-out: GI; how it was run: as §2
Candida albicans [14] = experiment: Growth inhibition of Candida albicans ATCC 10231 at 62.5 ug/ml incubated for 48 hrs under dark condition by broth microdilution method relative to control; type: functional; conditions: ATCC 10231, 48 h, read-out: GI; how it was run: as §2
Pseudomonas aeruginosa = experiment: Antibacterial activity against Pseudomonas aeruginosa ATCC 27853 after 24 hrs by resazurin dye based microdilution assay; type: functional; conditions: ATCC 27853, 24 h; how it was run: as §3
Staphylococcus aureus [15] = experiment: Antibacterial activity against methicillin-sensitive Staphylococcus aureus ATCC 25923 after 24 hrs by resazurin dye based microdilution assay; type: functional; conditions: ATCC 25923, 24 h; how it was run: as §3
Leishmania panamensis = experiment: Antileshmanial activity against EpiR/GFP fused Leishmania panamensis MHOM/CO/87/UA140 intracellular amastigotes infected in human […] cells after 72 hrs by flow cytometric method; type: functional, cell-based; conditions: MHOM/CO/87/UA140, 72 h
How it was run: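 PMA-treated U-937 cells (3 × 10^5 cells/mL) infected with stationary-phase GFP L. panamensis promastigotes (15:1), 3 h at 34 °C, then washed. After 24 h, compounds added at 50, 12.5, 3.125 and 0.78 µg/mL for 72 h at 37 °C. EC50 by Probit; triplicate, two experiments.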

Candida albicans [16] = experiment: Growth inhibition of Candida albicans ATCC 10231 at 31.25 ug/ml incubated for 48 hrs under dark condition by broth microdilution method relative to control; type: functional; conditions: ATCC 10231, 48 h, read-out: GI; how it was run: as §2
Staphylococcus aureus [17] = experiment: Antibacterial activity against methicillin-resistant Staphylococcus aureus ATCC 43300 after 24 hrs by resazurin dye based microdilution assay; type: functional; conditions: ATCC 43300, 24 h
How it was run: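 Broth microdilution in Mueller Hinton broth, inoculum 5 × 10^5 – 8 × 10^5. Compound stocks diluted in MHB with 5% DMSO and 0.1% Tween 80. Incubation 24 h at 35-37 °C. MIC is the lowest concentration with visible growth inhibition and/or by resazurin (1 mg/mL) read-out. Gentamicin as control. Run in duplicate, replicated at least three times.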

Cryptococcus neoformans [18] = experiment: Growth inhibition of Cryptococcus neoformans ATCC 32264 at 7.8 ug/ml incubated for 48 hrs under dark condition by broth microdilution method relative to control; type: functional; conditions: ATCC 32264, 48 h, read-out: GI; how it was run: as §2
Klebsiella pneumoniae [19] = experiment: Antibacterial activity against ESBL positive Klebsiella pneumoniae ATCC 700603 after 24 hrs by resazurin dye based microdilution assay; type: functional; conditions: Klebsiella pneumoniae, 700603, 24 h; how it was run: as §3
Klebsiella pneumoniae [20] = experiment: Antibacterial activity against carbapenemase positive Klebsiella pneumoniae BAA 1705 after 24 hrs by resazurin dye based microdilution assay; type: functional; conditions: BAA 1705, 24 h; how it was run: as §3
Cryptococcus neoformans [21] = experiment: Growth inhibition of Cryptococcus neoformans ATCC 32264 at 15.62 ug/ml incubated for 48 hrs under dark condition by broth microdilution method relative to control; type: functional; conditions: ATCC 32264, 48 h, read-out: GI; how it was run: as §2
Trypanosoma cruzi = experiment: Antitrypanosomal activity against Trypanosoma cruzi Tulahuen intracellular amastigote harboring LacZ infected in human U937 cells after 72 hrs by CPRG/Nonidet reagent based spectrophotometric method; type: functional, cell-based; conditions: U-937, 72 h
How it was run: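 U-937 cells at 2.5 × 10^5 cells/mL in RPMI-1640 with 10% serum and 0.1 µg/mL PMA were infected with β-galactosidase-transfected Tulahuen epimastigotes at 5 parasites per cell. Infected cells were exposed to 50, 12.5, 3.125 and 0.78 µg/mL for 72 h. CPRG (100 uM) and 0.1% Nonidet P-40 were added for 3 h, read at 570 nm. EC50 by Probit. Triplicate, at least two experiments; benznidazole as reference.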

Structure (SMILES): Clc1ccc(N2N=C(c3ccccc3)CC2c2cccc(Nc3ccnc4cc(Cl)ccc34)c2)cc1 (stereo not given)
- MIC50 (Cryptococcus neoformans [1]): 250 µg/mL (≈ 491 µM)
- MIC80 (Cryptococcus neoformans [1]): ≥ 250 µg/mL
- inhibition of growth at 250 µg/mL (Candida albicans [2]): 26.9%
- inhibition of growth at 3.4 µg/mL (Cryptococcus neoformans [3]): 0%
- inhibition of growth at 7.8 µg/mL (Candida albicans [4]): 4.82%
- inhibition of growth at 250 µg/mL (Cryptococcus neoformans [5]): 61%
- EC50 (Plasmodium falciparum): 10.3 µg/mL (≈ 20.1 µM)
- inhibition of growth at 125 µg/mL (Cryptococcus neoformans [6]): 46%
- inhibition of growth at 62.5 µg/mL (Cryptococcus neoformans [7]): 13.8%
- inhibition of growth at 15.62 µg/mL (Candida albicans [8]): 8.78%
- LC50 (U-937): > 200 µg/mL
- MIC (Staphylococcus aureus [9]): > 1000 µg/mL
- MIC50 (Candida albicans [10]): ≥ 250 µg/mL
- MIC80 (Candida albicans [10]): ≥ 250 µg/mL
- inhibition of growth at 31.25 µg/mL (Cryptococcus neoformans [11]): 5.92%
- MIC (Neisseria gonorrhoeae): > 1000 µg/mL
- inhibition of growth at 3.4 µg/mL (Candida albicans [12]): 2.71%
- MIC (Escherichia coli): > 1000 µg/mL
- inhibition of growth at 125 µg/mL (Candida albicans [13]): 18.9%
- inhibition of growth at 62.5 µg/mL (Candida albicans [14]): 10.9%
- MIC (Pseudomonas aeruginosa): > 1000 µg/mL
- MIC (Staphylococcus aureus [15]): > 1000 µg/mL
- EC50 (Leishmania panamensis): 15.7 µg/mL (≈ 30.8 µM)
- inhibition of growth at 31.25 µg/mL (Candida albicans [16]): 10.5%
- MIC (Staphylococcus aureus [17]): > 1000 µg/mL
- inhibition of growth at 7.8 µg/mL (Cryptococcus neoformans [18]): 0%
- MIC (Klebsiella pneumoniae [19]): > 1000 µg/mL
- MIC (Klebsiella pneumoniae [20]): > 1000 µg/mL
- inhibition of growth at 15.62 µg/mL (Cryptococcus neoformans [21]): 0%
- EC50 (Trypanosoma cruzi): 15.1 µg/mL (≈ 29.7 µM)
